Measurements as given in ChEMBL document CHEMBL1128530, “Alpha- and beta-adrenoceptors: from the gene to the clinic. 1. Molecular biology and adrenoceptor subclassification” (J Med Chem, 1995).

Legend:
[1] = target: T1, Alpha-2A adrenergic receptor (Homo sapiens, UniProt P08913); assay: The compound was tested for binding affinity against Alpha-2A adrenergic receptor from human clones.
T1 sequence (P08913 whole entry): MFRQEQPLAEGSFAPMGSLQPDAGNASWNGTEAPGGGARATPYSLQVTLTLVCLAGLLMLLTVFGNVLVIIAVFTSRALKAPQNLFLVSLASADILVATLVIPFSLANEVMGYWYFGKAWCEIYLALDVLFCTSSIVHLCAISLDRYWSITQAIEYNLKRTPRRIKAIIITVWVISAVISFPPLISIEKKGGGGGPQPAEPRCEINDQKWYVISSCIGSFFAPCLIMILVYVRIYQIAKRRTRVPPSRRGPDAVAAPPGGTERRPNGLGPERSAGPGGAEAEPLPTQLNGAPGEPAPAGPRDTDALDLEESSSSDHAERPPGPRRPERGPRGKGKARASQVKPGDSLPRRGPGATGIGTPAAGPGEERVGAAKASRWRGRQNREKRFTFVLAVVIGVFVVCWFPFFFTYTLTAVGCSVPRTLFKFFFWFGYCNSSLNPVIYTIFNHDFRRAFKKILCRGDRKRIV
How it was run: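 Human α2A-adrenoceptor clone expressed in CHO cells; radioligand binding read out as Ki (nM).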

[2] = target: T2, Alpha-1A adrenergic receptor (Rattus norvegicus, UniProt P43140); assay: Overall binding displacement in tissues containing only the Alpha-1A adrenergic receptor from rat submaxillary gland
T2 sequence (P43140 whole entry): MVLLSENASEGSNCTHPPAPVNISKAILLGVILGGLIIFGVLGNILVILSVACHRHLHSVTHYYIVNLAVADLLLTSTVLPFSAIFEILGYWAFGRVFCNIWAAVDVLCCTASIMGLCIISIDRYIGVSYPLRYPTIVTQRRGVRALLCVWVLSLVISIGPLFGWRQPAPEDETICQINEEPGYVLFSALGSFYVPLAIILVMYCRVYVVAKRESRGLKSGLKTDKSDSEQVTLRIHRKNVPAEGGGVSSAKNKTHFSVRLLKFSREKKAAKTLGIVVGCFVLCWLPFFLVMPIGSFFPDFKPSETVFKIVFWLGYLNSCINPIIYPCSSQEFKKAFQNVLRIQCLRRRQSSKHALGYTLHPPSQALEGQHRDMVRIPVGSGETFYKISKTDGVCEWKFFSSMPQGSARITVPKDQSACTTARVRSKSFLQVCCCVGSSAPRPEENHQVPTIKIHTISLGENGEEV

[3] = target: T3, Alpha-1A adrenergic receptor (Bos taurus, UniProt P18130); assay: The compound was tested for binding affinity against Alpha-1A adrenergic receptor from bovine clones.
T3 sequence (P18130 whole entry): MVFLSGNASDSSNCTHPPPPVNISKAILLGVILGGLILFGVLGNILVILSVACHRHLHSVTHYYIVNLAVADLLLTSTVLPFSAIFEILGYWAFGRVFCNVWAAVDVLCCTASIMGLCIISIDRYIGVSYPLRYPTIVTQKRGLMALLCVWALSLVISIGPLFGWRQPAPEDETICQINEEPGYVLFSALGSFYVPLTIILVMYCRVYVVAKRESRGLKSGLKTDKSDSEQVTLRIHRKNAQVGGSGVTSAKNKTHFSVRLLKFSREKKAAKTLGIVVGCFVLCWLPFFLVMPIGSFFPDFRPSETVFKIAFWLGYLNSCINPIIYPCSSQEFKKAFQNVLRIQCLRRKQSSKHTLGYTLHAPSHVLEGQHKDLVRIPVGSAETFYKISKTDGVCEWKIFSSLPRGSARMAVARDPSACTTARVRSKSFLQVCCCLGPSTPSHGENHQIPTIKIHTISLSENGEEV

[4] = target: T4, Alpha-1A adrenergic receptor (Homo sapiens, UniProt P35348); assay: The compound was tested for binding affinity against Alpha-1A adrenergic receptor from human clones.
T4 sequence (P35348 whole entry): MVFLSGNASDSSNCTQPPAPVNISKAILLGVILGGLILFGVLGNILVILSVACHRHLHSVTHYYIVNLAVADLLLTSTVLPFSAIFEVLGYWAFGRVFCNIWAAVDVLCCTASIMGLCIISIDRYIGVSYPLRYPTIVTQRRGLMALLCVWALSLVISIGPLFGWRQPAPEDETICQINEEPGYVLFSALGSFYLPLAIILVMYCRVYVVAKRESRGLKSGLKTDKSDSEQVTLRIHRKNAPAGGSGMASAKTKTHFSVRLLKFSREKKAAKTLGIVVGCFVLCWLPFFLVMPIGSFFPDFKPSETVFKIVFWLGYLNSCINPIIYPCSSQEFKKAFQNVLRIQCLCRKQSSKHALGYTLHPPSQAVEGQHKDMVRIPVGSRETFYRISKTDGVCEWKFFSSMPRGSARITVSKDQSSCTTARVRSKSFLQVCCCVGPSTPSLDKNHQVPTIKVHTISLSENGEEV

[5] = target: Alpha-1B adrenergic receptor (Rattus norvegicus, UniProt P15823); assay: Overall binding displacement in tissues containing only the Alpha-1B adrenergic receptor (rat spleen, rat liver); format: tissue-based
Chain of Alpha-1B adrenergic receptor (P15823 whole entry, looked up): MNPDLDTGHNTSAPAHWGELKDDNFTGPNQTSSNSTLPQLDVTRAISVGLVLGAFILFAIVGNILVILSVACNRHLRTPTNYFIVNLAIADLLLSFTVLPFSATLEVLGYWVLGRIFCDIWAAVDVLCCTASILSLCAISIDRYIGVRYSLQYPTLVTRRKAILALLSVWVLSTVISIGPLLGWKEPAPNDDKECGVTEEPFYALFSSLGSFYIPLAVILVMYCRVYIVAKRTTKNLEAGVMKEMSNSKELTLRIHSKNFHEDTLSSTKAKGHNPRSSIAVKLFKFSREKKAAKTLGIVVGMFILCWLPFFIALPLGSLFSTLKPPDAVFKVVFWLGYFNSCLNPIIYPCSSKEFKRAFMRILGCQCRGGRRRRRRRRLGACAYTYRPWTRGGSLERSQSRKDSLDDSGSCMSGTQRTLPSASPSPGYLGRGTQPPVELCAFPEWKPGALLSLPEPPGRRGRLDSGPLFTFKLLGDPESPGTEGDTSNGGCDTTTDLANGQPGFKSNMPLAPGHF

[6] = target: T1, Alpha-2A adrenergic receptor; assay: Binding affinity against Alpha-2A adrenergic receptor, from human clones.
[7] = target: T4, Alpha-1A adrenergic receptor; assay: Binding affinity against Alpha-1A adrenergic receptor from human clone
[8] = target: T3, Alpha-1A adrenergic receptor; assay: Binding affinity against Alpha-1A adrenergic receptor from bovine clone
[9] = target: T5, Alpha-2A adrenergic receptor (Rattus norvegicus, UniProt P22909); assay: The compound was tested for binding affinity against alpha-2d-adrenoceptor, from rat clones.
T5 sequence (P22909 whole entry): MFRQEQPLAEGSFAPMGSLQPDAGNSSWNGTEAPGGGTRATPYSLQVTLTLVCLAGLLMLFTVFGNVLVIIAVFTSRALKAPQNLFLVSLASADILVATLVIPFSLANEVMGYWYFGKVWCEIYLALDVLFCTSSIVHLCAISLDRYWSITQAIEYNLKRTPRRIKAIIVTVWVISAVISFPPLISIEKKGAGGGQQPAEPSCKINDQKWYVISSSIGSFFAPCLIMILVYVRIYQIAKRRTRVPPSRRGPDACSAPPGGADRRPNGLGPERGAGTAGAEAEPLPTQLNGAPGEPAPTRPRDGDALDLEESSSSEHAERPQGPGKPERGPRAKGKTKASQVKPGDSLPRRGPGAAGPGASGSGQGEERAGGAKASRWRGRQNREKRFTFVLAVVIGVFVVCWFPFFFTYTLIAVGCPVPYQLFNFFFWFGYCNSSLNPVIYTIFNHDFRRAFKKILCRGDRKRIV

Compound | Ki [1] | Ki [2] | Ki [3] | Ki [4] | Ki [5] | Ki [6] | Ki [7] | Ki [8] | Ki [9]
COc1ccccc1N1CCN(CCCNc2c(C)c(=O)n(C)c(=O)n2C)CC1 | 612 nM | 0.7 nM | 4.4 nM | 2.3 nM | 96 nM |  |  |  | 
COc1cccc(OC)c1OCCNCC1COc2ccccc2O1 (stereo not drawn) |  | 0.08 nM |  |  |  | 3.5 nM | 0.37 nM | 0.35 nM | 46 nM
O=C(NC1CCN(CCc2c[nH]c3ccccc23)CC1)c1ccccc1 [INDORAMIN] | 2240 nM |  | 12 nM | 3.7 nM |  |  |  |  | 
